# High-throughput results: PubChem BioAssay, several laboratories
# This is a sample that favours compounds with a hit; in the whole collection about 3.3% have one here.
# FXN GAA850 act: frataxin GAA850 promoter activation; HEK293 lucGAA850 FXN promoter luciferase reporter, 24 h; percent of 10 µM SAHA response; activation, % at 6 µM; 0.56% of 360,000 active;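 active = activation above the average of all compounds screened plus 3 SD, cutoff fixed separately per campaign, cut at about 7.5% in these data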;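 note: 0% = DMSO wells and 100% = 10 µM SAHA wells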
# STAT3 act: increases IL-6 driven STAT3 reporter signal | U3A cells, IL-6 STAT3-luciferase reporter, luminescence; 100% = signal with IL-6 EC80 alone | activation (% of control), % at 5.6 µM | 0.91% of 190,000 active;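 active = activation above the screen-wide mean of compound activation plus 3 SD, cut at about 130% in these data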;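 note: 0% = background luminescence of wells with medium and substrate only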
#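 Assay system – human STAT1-deficient U3A cells with stable STAT3-luciferase reporter · Also added – IL-6 (33 ng/mL) · Schedule – compound 1 h, then IL-6 6 h at 37 °C · Technique – reporter luminescence signal · Evaluation – % activation versus median of IL-6-stimulated wells · Benchmarks – IL-6-only wells as 100% reference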
# ABCB6 inh MLPCN: inhibitors of human ABC transporter ABCB6 | Q9NP58 | K562-ABCB6 porphyrin accumulation, flow cytometry, 1 h; hits give low values | fluorescence ratio to DMSO, % at 10 µM | AID 602162 | 0.19% of 360,000 active;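 active = fluorescence ratio to DMSO below 75%, the collection mean minus 3 SD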;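 note: signal is porphyrin accumulated inside mitochondria; 100% equals median channel fluorescence of DMSO control wells; lower ratio means ABCB6 inhibition with less porphyrin fluorescence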
# AHR activator: human AHR activation; AHR-responsive luciferase reporter cells, luminescence; activation, % at 5 µM; 2.5% of 320,000 active; in the data active = activation above about 47%;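 note: 0% = vehicle wells and 100% = reference agonist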
# * = called active by the depositor; / = no result given.
SMILES,FXN GAA850 act,STAT3 act,ABCB6 inh MLPCN,AHR activator
CCOc1ccc(C(=O)Nc2nnc(C)s2)cc1OCC,-3,93,101,50*
COC(=O)c1cn(NC(=O)c2cccc(N(C)C)c2)c(=O)c2ccccc12,5,93,72*,2
O=C(N/N=C/c1ccc(Cl)c([N+](=O)[O-])c1)c1ccc2c(c1)OCCO2,3,/,99,/
Cc1ccc(-c2nc(C(F)(F)F)cc(=O)[nH]2)cc1,1,/,96,-1
CCNC(=O)C/C(C)=N/NC(=O)C1CCCCC1,2,101,49*,3
Cc1cccc(NC(=O)NNC(=O)c2sccc2-n2cccc2)c1,2,109,86,53*
Cc1cccc(C)c1NC(=O)CN(C)C(=O)C1=COCCO1,1,/,100,0
O=C(COc1ccccc1)N/N=C/c1ccc([N+](=O)[O-])o1,2,102,107,1
O=C(C1CCC(=O)N(C2CCCC2)C1)N1CCN(Cc2cccc(Cl)c2)CC1 (stereo not given),-1,/,95,-1
O=C(Nc1ccc2cn[nH]c2c1)c1ccccc1F,4,95,98,105*
N#C/C(=C\c1ccc(/C=C(/C#N)c2nn(CCO)c(N)c2C#N)cc1)c1nn(CCO)c(N)c1C#N,1,88,96,7
Cc1ccccc1/C=N/Nc1nc2ccccc2[nH]1,6,87,86,65*
CS(=O)(=O)N(CC(=O)Nc1ccc(CC#N)cc1)c1ccc(C23CC4CC(CC(C4)C2)C3)cc1,11*,114,99,15
CCC1(O)c2ccccc2-c2ncccc21 (stereo not given),1,104,87,0
CCOc1ccccc1N1CCN(CC(=O)Nc2nccs2)CC1,2,/,98,/
Cc1nn(-c2ccccc2)c(C)c1/C=N/NC(=O)c1cc(-c2ccccc2)n[nH]1,1,119,93,48*
Cc1nc2ccc(F)cc2cc1C(=O)Nc1cccc(Cl)c1C,2,98,98,107*
O=c1c2[nH]c3ccc(F)cc3c2ncn1CCCN1CCOCC1,0,102,104,14
Cc1cc(C(=O)N/N=C/c2ccc3c(c2)OCO3)c(C)o1,2,99,95,72*
NC(=S)N/N=C/c1ccc(-c2cccc([N+](=O)[O-])c2)o1,-2,89,97,-1
C=CCNC(=O)C1CC1(c1cccc(C)c1)c1cccc(C)c1 (stereo not given),1,/,107,0
COc1cccc(OC)c1-c1nn2c(-c3cc(-c4ccccc4)n[nH]3)nnc2s1,0,87,93,94*
CCOC(=O)C1CCN(S(=O)(=O)c2c(C)[nH]c(C)c2C(=O)N2CCCCC2)CC1,1,/,102,-2
CN(C)c1ccc(C(=O)N2CC(=O)N(CCc3ccccc3)C(=O)C2)cc1,0,102,104,12
O=C(c1ccccc1)c1nn(-c2ccc(Cl)cc2)c(=O)cc1C(F)(F)F,-10,134*,100,17
SMILES,FXN GAA850 act,STAT3 act,ABCB6 inh MLPCN,AHR activator
CCOC(=O)C1=C(CSc2nc3ccccc3s2)NC(=O)NC1c1cc(C)ccc1C (stereo not given),-2,107,96,9
Nc1cccc(-c2cn3cc(C(F)(F)F)cc(Cl)c3n2)c1,1,108,93,63*
CCn1c(NC(=O)c2ccccc2)nc2ccccc21,1,/,100,45
COc1ccc2nc(N=Nc3ccc(O)c4ccccc34)sc2c1,-1,132,101,73*
N#Cc1c(SCc2nc3ccccc3[nH]2)nc2c(c1C(F)(F)F)CCC2,/,174*,/,/
CCn1c2ccccc2c2cc(NC(=O)c3ccc(Br)o3)ccc21,-2,102,153,63*
O=Cc1c(-c2ccc(F)cc2)nc2ccccn12,2,90,99,70*
COc1ccc(-n2cc(-c3ccc(Cl)cc3)[nH]c2=S)cc1,5,/,92,42
CC(c1ccncn1)N(C)Cc1nc(-c2ccc(C(F)(F)F)cc2)no1 (stereo not given),-2,110,105,36
CC(=O)Nc1cc2c3ccccc3ccc2c2ccccc12,0,/,74*,/
CC1(C)OC1COc1c2ccoc2cc2oc(=O)ccc12 (stereo not given),1,98,99,68*
COc1ccccc1CNC(=O)Nc1nc(C(N)Cc2ccc(Cl)cc2)cs1 (stereo not given),0,/,98,/
COCCCn1nnnc1SCC(=O)Nc1ccc2c(c1)OCCO2,-1,103,102,11
COc1cc(CN2CCNC(=O)C2CC(=O)NCc2csc(C(C)C)n2)cc(OC)c1 (stereo not given),-1,96,102,2
CC12C(=O)N(Cc3ccco3)C(=O)C1C1c3ccccc3C2c2ccccc21 (stereo not given),-1,102,98,-1
CCOC(=O)N1CCN(C(=O)CSc2nc3c([nH]c4ccccc43)c(=O)n2C)CC1,-1,108,97,51*
O=C(NCc1ccccc1)C1CCCN(c2cnccn2)C1 (stereo not given),0,/,95,33
O=c1c2ccccc2oc2ccc(NCCCN3CCOCC3)cc12,6,/,99,-1
COc1ccc(NC(=O)c2c(N)no[n+]2[O-])cc1,0,94,94,18
CC1CCCN(C(=O)CSc2ncccn2)C1 (stereo not given),4,/,100,-1
CCc1cc2c3c(c1)C1(C(=O)N3C(C)(C)CC2C)C(C#N)=C(N)N2C(=C1C#N)Nc1ccccc12 (stereo not given),0,111,96,39
Cc1[nH]c2ccccc2c1/C=N/NC(=O)c1cc(-c2ccccc2)n[nH]1,1,/,96,59*
COc1ccc(CCNC(=O)C2CCCN(S(=O)(=O)c3cccc4nonc34)C2)cc1OC (stereo not given),0,100,97,4
Oc1csc(Cc2nc(-c3ccc(-c4ccccc4)cc3)cs2)n1,4,117,102,65*
COc1cc2c(cc1OC)C1(CCCC1)C(N)=C2C#N,1,109,100,48*
SMILES,FXN GAA850 act,STAT3 act,ABCB6 inh MLPCN,AHR activator
CN1N=C2c3ccccc3CCC2C1c1ccc(F)cc1 (stereo not given),0,/,98,76*
COCCN=c1scc(-c2cc(OC)c(OC)c(OC)c2)n1/N=C/c1c(C)[nH]c2ccccc12,0,106,132,56*
COc1ccc(/C=N/Nc2nc3ccccc3[nH]2)c(OC)c1OC,-7,/,94,51*
O=c1oc2c(O)cccc2cc1-c1nc2ccccc2[nH]1,5,/,98,/
COc1cc(C(=O)OCc2ccc(C)cc2)cc(NC(=O)c2cccs2)c1OC,0,92,103,58*
COCCn1c(SCC(=O)NCC2CCCO2)nc2c([nH]c3ccccc32)c1=O (stereo not given),-1,/,89,59*
Oc1ccc(/C=N/NC(=S)Nc2cccnc2)cc1,3,/,131,54*
O=C(OCn1ncc(Br)c(Br)c1=O)c1ccc(F)cc1,-15,91,83,6
O=C1NC2(C=Cc3c(ccc4ccccc34)O2)Oc2ccccc21 (stereo not given),8.6*,114,97,-2
C/C(=N\Nc1cccc(Cl)c1)c1ccc(-n2ccnc2)cc1,0,91,102,-1
O=C(c1ccc(Br)o1)N1CCN(c2ccc3nnc(-c4ccc(F)cc4)n3n2)CC1,2,96,98,47*
